B1: NELF-E aptamer (parent)
chain: CCCAACGACUGCCGAGCGAGAUUACGCUUGAGCGCCCCACUGAGGAUGCCCACGGGCGAUUGGGGCACGG

Variants of: B1
Assay: HiTS-RAP
Conditions: with NELF-E (Drosophila)
Procedure, shortened: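 Aptamer DNA templates carrying a T7 promoter and ter site were sequenced on an Illumina GAIIx flowcell, then transcribed in situ by T7 RNA polymerase and halted by GST-Tus (30 minutes, 37°C). Clusters were imaged after 30-minute room-temperature equilibration with NELF-E-mOrange at 0.064 to 1000 nM in HEPES binding buffer, and only the first binding curve was used. Intensities were normalised to sequencing intensity and averaged per sequence. Kd came from weighted Hill fits, keeping fits with variance below 1,000,000.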

Variant | Kd [nM]
C9G A31G | 8.03
C9G A31U | 7.5
C9G C36U | 8.98
U10G G48A | 8.83
U10G G48U | 6.92
C9G G26A | 5.39
C9G G26U | 8.09
U10G G42U | 23.2
U10G G42A | 42.8
A8U U22G | 6.1
A8U U22C | 5.14
C9U U10G | 5.19
C9G U29G | 5.58
C9G U29C | 6.28
C9G U29A | 6.02
U10G C12A | 5.88
U10G C12U | 4.41
U10G C12G | 5.4
U10A U29G | 5.61
U10A U29C | 5.24
C9A U10G | 5.43
U10A G14A | 7.05
U10A G14U | 6.38
C9G U22G | 5.5

Variant | Kd [nM]
C9G U22C | 6.33
U10G G11U | 5.48
U10G G11C | 5.59
U10G G11A | 6.15
U10G A39U | 24.6
U10G A39G | 10.1
U10G A39C | 19.7
U10G G56C | 27.1
U10G G56U | 5.31
U10G G56A | 9.45
U10G G16C | 6.96
U10G G16U | 6.08
U10G G16A | 5.62
U10C | 4.6
U10G | 4.49
U10A | 4.9
A8U G55A | 8.25
A8U G55U | 7.57
C9G C27U | 4.83
U10C C53U | 3.84
C9G A15G | 6.64
C9G A15U | 7.39
C9G G62U | 10
C9G G62A | 26.9

Variant | Kd [nM]
A8U G62A | 19.2
A8U G62U | 10
U10G C25U | 5.86
U10G C25A | 4.07
U10G C25G | 5.26
C9A | 5.07
C9G | 5.17
C9U | 5.19
U10A C12G | 6.47
C9G G34A | 9.14
U10G G20U | 6.08
U10G G20A | 5.57
C9U G65U | 6.78
U10G C49G | 7.15
U10G C49A | 20.2
U10G C49U | 18.7
C9G U41A | 79.4
C9G U41G | 6.14
C9G U41C | 80.7
U10C U23G | 5.12
C9G C12G | 5.75
C9G C12U | 5.9
C9G C12A | 4.67
C9G A52U | 14.9

Variant | Kd [nM]
C9G A52G | 4.79
C9G A52C | 7.38
U10C A67U | 5.45
C9G A46G | 47.4
C9G A46U | 68.3
A8U G56A | 16.7
A8U G56U | 6.41
A8U G65A | 5.1
A8U G65U | 8.03
C9G G42U | 7.6
C9G G42A | 56.8
U10C G16U | 5.14
C9U C17G | 6.19
U10A U61A | 26
A8U U41G | 6.19
A8U U41C | 85.6
C9G G55U | 8.84
C9G G55A | 10.3
U10C G14U | 4.95
C9U G11U | 5.56
U10C G55A | 8.56
U10C G55U | 9.22
C9G G32A | 4.88
C9G C35U | 14.3

Variant | Kd [nM]
C9G C35G | 7.59
U10A A19G | 6.65
U10C C12G | 5.94
C9G G30U | 6.64
C9G G30A | 4.33
C9G A59G | 64.3
C9G A59U | 30.4
C9G U10A | 6.51
C9G U10C | 5.98
C9G U10G | 5.46
U10G C53G | 6.55
U10G C53U | 3.77
U10G C53A | 5.46
C9U U41G | 5.98
U10A G11U | 7.2
A8U U61C | 71.4
A8U U61A | 29.9
C9G A21U | 6.36
C9G A21G | 6.86
U10A A67U | 9.22
U10A A67G | 4.3
U10A G16U | 5.86
U10C A19G | 4.87
C9G G11A | 6.35

Variant | Kd [nM]
C9G G11U | 6
U10A C53U | 5.03
U10G G32C | 4.38
U10G G32A | 4.44
U10G G32U | 5.18
C9G A19G | 5.58
C9G A19U | 7.14
U10C G64A | 9.5
U10G C40U | 63.9
U10G C40G | 5.38
C9G A24G | 5.84
C9G A24U | 7.67
C9G U23G | 5.35
C9G U23C | 4.37
C9G U23A | 6.12
C9G G54U | 6.83
C9G G54A | 17
U10C C13G | 5.55
U10A A31U | 5.78
U10A A31G | 9.84
U10G G34C | 13.2
U10G G34U | 5.54
U10G G34A | 6.95
C9G C57U | 7.56

Variant | Kd [nM]
C9G C50U | 13.5
C9G C50G | 7.4
C9G C50A | 23.5
U10A G26A | 5.22
A8U G63U | 11.1
A8U G63A | 15.3
U10G A52U | 14.9
U10G A52C | 5.8
U10G A52G | 4.22
U10C U29G | 6.02
U10C U29C | 7.71
U10G C38G | 7
U10G C38U | 9.49
U10G C38A | 39.8
C9G C51A | 8.9
C9G C51U | 8.2
U10G G54U | 6.86
U10G G54A | 12
U10C C57U | 4.92
U10G C35A | 7.32
U10G C35U | 16.3
U10G C35G | 6.33
C9G G14A | 6.55
